Data reported in article PMC2582146 (Biochemistry, 2008).
One block for each compound: values may come before it. No end group written: not given here.

How the values were obtained:
[1] = biological target: full-length CAL (Homo sapiens, UniProt Q9HD26); assay: Fluorescence polarization direct binding, full-length CAL; conditions: 30 nM reporter titrated with full-length CAL
Outline: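 Direct titration: full-length CAL pre-incubated 10–30 min at room temperature in FP buffer (storage buffer 25 mM Tris pH 8.5, 150 mM NaCl, 0.02% NaN3, 0.1 mM ATP, plus 0.1 mg/mL bovine IgG, 0.5 mM Thesit) containing fluorescent peptide. Serially diluted into the same buffer, then 10 min incubation and 15 min equilibration at 24 °C. Polarization read at ex 485/em 525 nm.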

[2] = biological target: T1, CAL PDZ domain (CALP) (Homo sapiens, UniProt Q9HD26); assay: Fluorescence polarization competition binding, CALP with F*C-SSR5_10 reporter
Outline: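 Competition FP using fluorescein-5-maleimide-labelled Cys-peptide reporter in FP buffer: storage buffer (25 mM Tris pH 8.5, 150 mM NaCl, 0.02% NaN3, 0.1 mM TCEP or 1 mM DTT) plus 0.1 mg/mL bovine IgG and 0.5 mM Thesit. Unlabelled Cys-peptides titrated into reporter–protein mix, 15 min at 24 °C. Ex 485/em 525 nm. Ki fit with free protein from exact cubic solution, using known reporter Kd.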

[3] = biological target: T1, CAL PDZ domain (CALP); assay: Fluorescence polarization competition binding, CALP with F*C-GBG4_10 reporter
[4] = biological target: T2, NHERF1 PDZ1 domain (N1P1) (Homo sapiens, UniProt O14745); assay: Fluorescence polarization direct binding, NHERF1 PDZ1; conditions: titration with increasing N1P1
T2 sequence (O14745 1-139): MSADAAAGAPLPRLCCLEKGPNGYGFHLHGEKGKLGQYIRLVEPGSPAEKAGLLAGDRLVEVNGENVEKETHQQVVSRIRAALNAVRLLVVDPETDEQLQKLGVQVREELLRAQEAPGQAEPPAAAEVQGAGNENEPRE

[5] = biological target: T3, NHERF1 PDZ2 domain (N1P2) (Homo sapiens, UniProt O14745); assay: Fluorescence polarization direct binding, NHERF1 PDZ2; conditions: titration with increasing N1P2
T3 sequence (O14745 132-299): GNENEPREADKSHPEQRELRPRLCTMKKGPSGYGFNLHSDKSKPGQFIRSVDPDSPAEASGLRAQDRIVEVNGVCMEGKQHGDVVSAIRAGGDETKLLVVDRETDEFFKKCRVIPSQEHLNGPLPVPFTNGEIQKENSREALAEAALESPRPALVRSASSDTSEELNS

- interaction in FP titration [1]: too weak to be fit
Compound: CC(C)C[C@H](NC(=O)[C@H](CCCNC(=N)N)NC(=O)[C@@H](NC(=O)[C@H](CC(=O)O)NC(=O)[C@H](CCC(N)=O)NC(=O)[C@@H](NC(=O)[C@H](CCC(=O)O)NC(=O)[C@H](CCC(=O)O)NC(=O)[C@H](CCC(=O)O)NC(=O)[C@@H](NC(=O)c1ccc2c(c1)C(=O)OC21c2ccc(O)cc2Oc2cc(O)ccc21)[C@@H](C)O)C(C)C)[C@@H](C)O)C(=O)O [F*-CFTR10]

- Ki [2]: 63 ± 15 µM
- Ki [3]: 109 ± 12 µM
Compound: CREKKFFSTIL [C-GBG4_10]

- FP shift of reporter [4]: neither domain caused an FP shift
- FP shift of reporter [5]: neither domain caused an FP shift
Compound: F*C-SCR6: fluorescent reporter peptide with a scrambled sequence (C(fluorescein‑5‑maleimide)QVTLDR)
